Reference: ChEMBL document CHEMBL1629601, “In vitro susceptibility of field isolates of Leishmania donovani to Miltefosine and amphotericin B: correlation with sodium antimony gluconate susceptibility and implications for treatment in areas of endemicity” (2009)
Values after ≈ are worked out from the molar mass of the structure shown.

How the values were obtained:
Type in all cases: functional
[1] = test system: Leishmania donovani; experiment: Antimicrobial activity against Leishmania donovani K59 amastigote; conditions: read-out: ED50 (the source's name)
[2] = test system: Leishmania donovani; experiment: Decrease in LdMT gene expression in Leishmania donovani K251 by RT-PCR method
Method in brief: (§1)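 VL field isolates of L. donovani. Transcript levels of LdMT or LdRos3 were measured by real-time RT-PCR with SYBR green and analysed by the 2−ΔΔCt method. The expression index is the ratio of gene expression to that of the standard L. donovani strain LdAG83, and a decrease is relative to LdAG83. Values are means of three independent experiments.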

[3] = test system: Leishmania donovani; experiment: Decrease in LdRoS3 gene expression in Leishmania donovani K216 by RT-PCR method; method in brief: as §1
[4] = test system: Leishmania donovani; experiment: Decrease in LdRoS3 gene expression in Leishmania donovani K417M20 by RT-PCR method
Method in brief: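 MIL-resistant M20 parasites were generated by raising the MIL concentration stepwise up to 20 μg/ml. LdMT or LdRos3 expression was quantified by real-time RT-PCR (SYBR green, 2−ΔΔCt method) and reported as an expression index, the ratio to the standard strain LdAG83. A decrease is relative to LdAG83. Values are means of three independent experiments.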

[5] = test system: Leishmania donovani; experiment: Antimicrobial activity against Leishmania donovani K429 amastigote; conditions: read-out: ED50 (the source's name)
[6] = test system: Leishmania donovani; experiment: Decrease in LdMT gene expression in Leishmania donovani K417 by RT-PCR method; method in brief: as §1
[7] = test system: Leishmania donovani; experiment: Antimicrobial activity against Leishmania donovani LdAG83 promastigote; conditions: read-out: ED50 (the source's name)
[8] = test system: Leishmania donovani; experiment: Decrease in LdMT gene expression in Leishmania donovani K435 by RT-PCR method; method in brief: as §1
[9] = test system: Leishmania donovani; experiment: Decrease in LdMT gene expression in Leishmania donovani K59 by RT-PCR method; method in brief: as §1
[10] = test system: Leishmania donovani; experiment: Decrease in LdRoS3 gene expression in Leishmania donovani K133 by RT-PCR method; method in brief: as §1
[11] = test system: Leishmania donovani; experiment: Antimicrobial activity against Leishmania donovani K481 amastigote; conditions: read-out: ED50 (the source's name)
[12] = test system: Leishmania donovani; experiment: Antimicrobial activity against Leishmania donovani K149 amastigote; conditions: read-out: ED50 (the source's name)
[13] = test system: Leishmania donovani; experiment: Antimicrobial activity against Leishmania donovani K439 promastigote; conditions: read-out: ED50 (the source's name)
[14] = test system: Leishmania donovani; experiment: Antimicrobial activity against Leishmania donovani K251 amastigote; conditions: read-out: ED50 (the source's name)
[15] = test system: Leishmania donovani; experiment: Antimicrobial activity against Leishmania donovani K516 promastigote; conditions: read-out: ED50 (the source's name)
[16] = test system: Leishmania donovani; experiment: Antimicrobial activity against Leishmania donovani K435 promastigote; conditions: read-out: ED50 (the source's name)
[17] = test system: Leishmania donovani; experiment: Antimicrobial activity against Leishmania donovani K135 promastigote; conditions: read-out: ED50 (the source's name)
[18] = test system: Leishmania donovani; experiment: Decrease in LdRoS3 gene expression in Leishmania donovani K59 by RT-PCR method; method in brief: as §1
[19] = test system: Leishmania donovani; experiment: Decrease in LdRoS3 gene expression in Leishmania donovani K439 by RT-PCR method; method in brief: as §1
[20] = test system: Leishmania donovani; experiment: Antimicrobial activity against Leishmania donovani K417M20 promastigote; conditions: read-out: ED50 (the source's name)
[21] = test system: Leishmania donovani; experiment: Decrease in LdMT gene expression in Leishmania donovani K132 by RT-PCR method
Method in brief: (§2)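 LdMT transcript levels were measured by real-time RT-PCR with SYBR green and analysed by the 2−ΔΔCt method. They are expressed as an expression index, the ratio relative to reference strain LdAG83, and are the mean of three independent experiments.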

[22] = test system: Leishmania donovani; experiment: Antimicrobial activity against Leishmania donovani K251 promastigote; conditions: read-out: ED50 (the source's name)
[23] = test system: Leishmania donovani; experiment: Decrease in LdRoS3 gene expression in Leishmania donovani K192 by RT-PCR method; method in brief: as §1
[24] = test system: Leishmania donovani; experiment: Antimicrobial activity against Leishmania donovani K131 amastigote; conditions: read-out: ED50 (the source's name)
[25] = test system: Leishmania donovani; experiment: Antimicrobial activity against Leishmania donovani K216 amastigote; conditions: read-out: ED50 (the source's name)
[26] = test system: Leishmania donovani; experiment: Antimicrobial activity against Leishmania donovani K133 promastigote; conditions: read-out: ED50 (the source's name)
[27] = test system: Leishmania donovani; experiment: Antimicrobial activity against Leishmania donovani K59M20 promastigote; conditions: read-out: ED50 (the source's name)
[28] = test system: Leishmania donovani; experiment: Decrease in LdMT gene expression in Leishmania donovani K131 by RT-PCR method; method in brief: as §2
[29] = test system: Leishmania donovani; experiment: Antimicrobial activity against Leishmania donovani K417M20 amastigote; conditions: read-out: ED50 (the source's name)
[30] = test system: Leishmania donovani; experiment: Antimicrobial activity against Leishmania donovani K417 promastigote; conditions: read-out: ED50 (the source's name)
[31] = test system: Leishmania donovani; experiment: Antimicrobial activity against Leishmania donovani K498 promastigote; conditions: read-out: ED50 (the source's name)
[32] = test system: Leishmania donovani; experiment: Antimicrobial activity against Leishmania donovani K133 amastigote; conditions: read-out: ED50 (the source's name)
[33] = test system: Leishmania donovani; experiment: Antimicrobial activity against Leishmania donovani LdAG83 amastigote; conditions: read-out: ED50 (the source's name)
[34] = test system: Leishmania donovani; experiment: Antimicrobial activity against Leishmania donovani K59 promastigote; conditions: read-out: ED50 (the source's name)
[35] = test system: Leishmania donovani; experiment: Decrease in LdMT gene expression in Leishmania donovani K439 by RT-PCR method; method in brief: as §1
[36] = test system: Leishmania donovani; experiment: Decrease in LdRoS3 gene expression in Leishmania donovani K80 by RT-PCR method; method in brief: as §1
[37] = test system: Leishmania donovani; experiment: Decrease in LdMT gene expression in Leishmania donovani K192 by RT-PCR method; method in brief: as §1
[38] = test system: Leishmania donovani; experiment: Decrease in LdMT gene expression in Leishmania donovani K133 by RT-PCR method; method in brief: as §2
[39] = test system: Leishmania donovani; experiment: Decrease in LdRoS3 gene expression in Leishmania donovani K435 by RT-PCR method; method in brief: as §1
[40] = test system: Leishmania donovani; experiment: Antimicrobial activity against Leishmania donovani K439 amastigote; conditions: read-out: ED50 (the source's name)
[41] = test system: Leishmania donovani; experiment: Antimicrobial activity against Leishmania donovani K417 amastigote; conditions: read-out: ED50 (the source's name)

CCCCCCCCCCCCCCCCOP(=O)([O-])OCC[N+](C)(C)C [MILTEFOSINE]
EC50 [1]: 1.86 µg/mL (≈ 4.56 µM) | fold change (FC) [2]: 7.68 | fold change (FC) [3]: 9.43 | fold change (FC) [4]: 100 | EC50 [5]: 1.24 µg/mL (≈ 3.04 µM) | fold change (FC) [6]: 1.88 | EC50 [7]: 1.05 µg/mL (≈ 2.58 µM) | fold change (FC) [8]: 2.67 | fold change (FC) [9]: 2.84 | fold change (FC) [10]: 4.52 | EC50 [11]: 2.32 µg/mL (≈ 5.69 µM) | EC50 [12]: 1.57 µg/mL (≈ 3.85 µM) | EC50 [13]: 0.87 µg/mL (≈ 2.13 µM) | EC50 [14]: 1.59 µg/mL (≈ 3.9 µM) | EC50 [15]: 1.62 µg/mL (≈ 3.97 µM) | EC50 [16]: 1.16 µg/mL (≈ 2.85 µM) | EC50 [17]: 0.86 µg/mL (≈ 2.11 µM) | fold change (FC) [18]: 4.06 | fold change (FC) [19]: 3.12 | EC50 [20]: > 15 µg/mL | fold change (FC) [21]: 5.5 | EC50 [22]: 0.4 µg/mL (≈ 0.981 µM) | fold change (FC) [23]: 1.9 | EC50 [24]: 0.51 µg/mL (≈ 1.25 µM) | EC50 [25]: 0.91 µg/mL (≈ 2.23 µM) | EC50 [26]: 0.83 µg/mL (≈ 2.04 µM) | EC50 [27]: > 15 µg/mL | fold change (FC) [28]: 2.43 | EC50 [29]: > 15 µg/mL | EC50 [30]: 1.72 µg/mL (≈ 4.22 µM) | EC50 [31]: 1.32 µg/mL (≈ 3.24 µM) | EC50 [32]: 0.93 µg/mL (≈ 2.28 µM) | EC50 [33]: 0.85 µg/mL (≈ 2.09 µM) | EC50 [34]: 1.19 µg/mL (≈ 2.92 µM) | fold change (FC) [35]: 4.76 | fold change (FC) [36]: 1.71 | fold change (FC) [37]: 0.23 | fold change (FC) [38]: 1.5 | fold change (FC) [39]: 4.76 | EC50 [40]: 1.07 µg/mL (≈ 2.63 µM) | EC50 [41]: 1.9 µg/mL (≈ 4.66 µM)
